Experimental data published in ChEMBL document CHEMBL3734704, “Synthesis and Biological Evaluation of Novel Bouchardatine Derivatives as Potential Adipogenesis/Lipogenesis Inhibitors for Antiobesity Treatment” (J Med Chem, 2015).
Active and inactive are the calls of the source. No cut-off for these calls is given here.

What was measured:
3T3-L1 [1] = test: Induction of apoptosis in mouse 3T3L1 cells assessed as viable cells at 1 uM after 24 hrs by annexin-V-FITC and PI staining based flow cytometry (reference value: 98.95%); type: functional; conditions: 3T3-L1, 24 h, read-out: Activity
[2] = Upregulation of LKB1 expression in mouse 3T3L1 cells at 3 uM after 10 mins by western blot analysis; type: functional, cell-based; conditions: 3T3-L1
Procedure, shortened: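 During 3T3-L1 differentiation with adipogenic cocktail, cells were treated with 3 µM compound for 10 min, 2 h or 24 h. Lysates in RIPA with protease/phosphatase inhibitors were run on SDS-PAGE and Western blotted. Proteins were normalized to GAPDH and expressed relative to the 10 min DMSO group, which was set at 100%; n = 3 independent experiments.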

3T3-L1 [3] = test: Induction of apoptosis in mouse 3T3L1 cells assessed as early apoptotic cells at 3 uM after 24 hrs by annexin-V-FITC and PI staining based flow cytometry (reference value: 0.56%); type: functional
HepG2 [4] = test: Decrease in triglyceride level in human HepG2 cells at 10 uM after 24 hrs by GPO-POD assay in presence of 0.5 mM oleic acid sodium; type: functional
Procedure, shortened: (§1)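 HepG-2 cells seeded, then after 24 h exposed to 0.5 mM oleic acid sodium plus compound (1 µM; dose series up to 10 µM) for 24 h, DMSO vehicle. Cells lysed in 0.2% Triton X-100 for 1 h, sonicated, centrifuged. Triglyceride measured by GPO-POD kit and cholesterol by kit, both normalized to BCA protein; n = 3.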

[5] = Decrease in triglyceride level in mouse 3T3L1 cells during all developmental stages at 0.5 uM for 9 days; type: functional, cell-based; conditions: 3T3-L1
Procedure, shortened: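 During 3T3-L1 differentiation with compound present (0.5 µM, or 5 µM for one compound), cells were collected and counted every day and triglyceride content was measured by TG assay.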

[6] = Downregulation of PPAR-gamma level in mouse 3T3L1 cells at 0.3 to 3 uM after 3 days by western blot analysis; type: functional, cell-based; conditions: 3T3-L1
Procedure, shortened: (§2)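 3T3-L1 preadipocytes incubated in adipogenic cocktail with or without compound (0.3, 1.0, 3.0 µM) for the stated periods. Protein levels measured by Western blot (RIPA lysis, PVDF, BSA block, primary 16 h at 4 °C, HRP secondary), normalized to GAPDH/Tubulin and expressed relative to controls; n = 3.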

3T3-L1 [7] = test: Induction of apoptosis in mouse 3T3L1 cells assessed as early apoptotic cells at 0.3 uM after 24 hrs by annexin-V-FITC and PI staining based flow cytometry (reference value: 0.56%); type: functional
3T3-L1 [8] = test: Induction of apoptosis in mouse 3T3L1 cells assessed as late apoptotic cells at 0.3 uM after 24 hrs by annexin-V-FITC and PI staining based flow cytometry (reference value: 0.03%); type: functional
[9] = Cell cycle arrest in mouse 3T3L1 cells assessed as number of cells at G2/M phase at 3 uM after 24 hrs by flow cytometry (reference value: 37.2%); type: functional, cell-based; conditions: 3T3-L1
3T3-L1 [10] = test: Induction of apoptosis in mouse 3T3L1 cells assessed as late apoptotic cells at 1 uM after 24 hrs by annexin-V-FITC and PI staining based flow cytometry (reference value: 0.03%); type: functional
[11] = Cytotoxicity against mouse 3T3L1 cells preadipocytes assessed as cell viability at 1 to 10 uM for 24, 48 and 72 hrs by LDH release assay relative to control; conditions: 3T3-L1 preadipocyte cells
[12] = Downregulation of SREBP-1c mRNA level in mouse 3T3L1 cells at 0.3 to 3 uM after 24 hrs by RT-PCR analysis; type: functional, cell-based; conditions: 3T3-L1
Procedure, shortened: (§3)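 3T3-L1 preadipocytes in adipogenic cocktail with compound (0.3-3.0 µM; 3 µM for the 2 h and 24 h time course). Total RNA extracted, cDNA made from 1 µg RNA with oligo primer, then PCR: 95 °C 10 min, 35 cycles of 95 °C 30 s, annealing 45 s, 72 °C 1 min, final 72 °C 10 min. Normalized to actin; n = 3.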

[13] = Cell cycle arrest in mouse 3T3L1 cells assessed as number of cells at S phase at 1 uM after 24 hrs by flow cytometry (reference value: 18.1%); type: functional, cell-based; conditions: 3T3-L1
[14] = Downregulation of ACC level in mouse 3T3L1 cells after 6 days by western blot analysis; type: functional, cell-based; conditions: 3T3-L1; procedure, shortened: as §2
[15] = Downregulation of SREBP-1c level in mouse 3T3L1 cells at 0.3 to 3 uM after 3 days by western blot analysis; type: functional, cell-based; conditions: 3T3-L1; procedure, shortened: as §2
[16] = Downregulation of FAS level in mouse 3T3L1 cells after 6 days by western blot analysis; type: functional, cell-based; conditions: 3T3-L1; procedure, shortened: as §2
[17] = Decrease in triglyceride accumulation in mouse 3T3L1 cells at 10 uM for 3 days oil red O staining based microscopic analysis; type: functional, cell-based; conditions: 3T3-L1
Procedure, shortened: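 3T3-L1 cells differentiated from 2 days post-confluence with IBMX/dexamethasone/insulin cocktail for 3 days, then insulin medium to Day 6. Compounds at 1 and 10 µM added Day 0 for 3 days. Triglyceride read on Day 6 with Oil Red O (formaldehyde fixation, 30 min stain, isopropanol extraction, OD 510 nm); n = 3.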

[18] = Downregulation of C/EBP alpha mRNA level in mouse 3T3L1 cells at 3 uM after 24 hrs by RT-PCR analysis; type: functional, cell-based; conditions: 3T3-L1; procedure, shortened: as §3
[19] = Cell cycle arrest in mouse 3T3L1 cells assessed as number of cells at G2/M phase at 0.3 uM after 24 hrs by flow cytometry (reference value: 37.2%); type: functional, cell-based; conditions: 3T3-L1
[20] = Downregulation of C/EBP beta mRNA level in mouse 3T3L1 cells at 0.3 to 3 uM after 24 hrs by RT-PCR analysis; type: functional, cell-based; conditions: 3T3-L1; procedure, shortened: as §3
[21] = Downregulation of SREBP-1c mRNA level in mouse 3T3L1 cells at 3 uM after 24 hrs by RT-PCR analysis; type: functional, cell-based; conditions: 3T3-L1; procedure, shortened: as §3
[22] = Decrease in triglyceride level in mouse 3T3L1 cells at 1 uM measured during 3 to 6 days by oil red O staining based microscopic analysis; type: functional, cell-based; conditions: 3T3-L1
Procedure, shortened: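 3T3-L1 cells given 1 µM compound during day 0-3, 0-6, 0-9, 3-6, 3-9 or 6-9 of differentiation. On Day 9, intracellular lipid measured by TG assay (Triton lysate, GPO-POD kit, per protein) and by Oil Red O staining with microscopy; n = 3.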

[23] = Downregulation of PPAR-gamma mRNA level in mouse 3T3L1 cells at 3 uM after 24 hrs by RT-PCR analysis; type: functional, cell-based; conditions: 3T3-L1; procedure, shortened: as §3
3T3-L1 [24] = test: Inhibition of cell differentiation in mouse 3T3L1 cells assessed as delayed time point of cell contact inhibition at 0.5 uM for 9 days; type: functional
Procedure, shortened: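 3T3-L1 preadipocytes were induced to differentiate (IBMX/dexamethasone/insulin for 3 days, then insulin) with compound added from day 0 at 0.5 or 5 µM; DMSO vehicle served as control. Cells were collected and counted every day to follow proliferation and to find when contact inhibition resumed.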

[25] = Cell cycle arrest in mouse 3T3L1 cells assessed as number of cells at G0/G1 phase at 1 uM after 24 hrs by flow cytometry (reference value: 37.6%); type: functional, cell-based; conditions: 3T3-L1
HeLa = test: Drug uptake in human HeLa cells measured from 5 mins to 1 hr by fluorescence analysis; type: ADME, cell-based
HepG2 [26] = test: Decrease in triglyceride level in human HepG2 cells after 24 hrs by GPO-POD assay in presence of 0.5 mM oleic acid sodium; type: functional, cell-based; procedure, shortened: as §1

With `O=Cc1c(-c2nc(NCCN3CCCC3)c3ccccc3n2)[nH]c2ccccc12` the viability at 1 µM (3T3-L1 [1]) was 98%, the Activity [2] was “Active” and the Activity (3T3-L1 [3]) was 0.39%. The “inhibition (INH)” value (HepG2 [4]) was 32%, the inhibition [5] was “Active” and the inhibition [6] was “Active”. It also gave an Activity (3T3-L1 [7]) of 1.58%, an Activity (3T3-L1 [8]) of 0.47% and an Activity [9] of 57.9%. For the same compound, the Activity (3T3-L1 [10]) was 0.25%, the viability at 72 h, 10 µM [11] was 83% and the inhibition [12] was “Active”. The Activity [13] was 5.2%, the inhibition [14] was “Dose-dependent effect” and the inhibition [15] was “Active”. The inhibition [16] was “Dose-dependent effect”, the inhibition [17] was 94.9% and the inhibition [18] was “Active”. For the same compound, the Activity [19] was 40.2%, the inhibition [20] was “Active” and the inhibition [21] was “Active”. For the same compound, the inhibition [22] was 80%, the inhibition [23] was “Active” and the Time (3T3-L1 [24]) was 6 days. For the same compound, the Activity [25] was 42.9%, the Drug uptake (HeLa) was “Active” and the inhibition (HepG2 [26]) was “Dose-dependent effect”.
